Published values gathered from unrelated publications.
Compare with care: the assays were run in different laboratories.
ALB: Albumin (ALB, Bos taurus, UniProt P02769)
PDE4C: 3',5'-cyclic-AMP phosphodiesterase 4C (PDE4C, Homo sapiens, UniProt Q08493)
Pancreatic alpha-amylase: Pancreatic alpha-amylase (Homo sapiens, UniProt P04746)
CYP3A7: Cytochrome P450 3A7 (CYP3A7, Homo sapiens, UniProt P24462)

| Compound | target | assay | setting | endpoint | value |
| --- | --- | --- | --- | --- | --- |
| O=C(C=Cc1ccccc1)Nc1cc(-c2ccnc(N3CCC(O)CC3)c2)ccn1 | Retinoic acid receptor RXR-alpha (RXRA, Homo sapiens, UniProt P19793) | binding, SPR | – | Kd | 0.78 µM |
| CC(C)C[C@H](NC(=O)[C@H](CC(N)=O)NC(=O)[C@H](Cc1c[nH]c2ccccc12)NC(=O)[C@@H](NC(=O)[C@H](Cc1ccc(O)cc1)NC(=O)[C@H](Cc1ccc(O)cc1)NC(=O)[C@H](CO)NC(=O)[C@H](CCCNC(=N)N)NC(=O)[C@H](Cc1c[nH]cn1)NC(=O)[C@@H](N)Cc1c[nH]c2ccccc12)[C@@H](C)O)C(=O)O | ALB | binding, SPR | – | Kd | 3.99 µM |
| CN(C)C(=O)c1cc2cnc(Nc3ccc(N4CCNCC4)cn3)nc2n1C1CCCC1 | PDE4C | enzyme activity, inhibitor, TR-FRET | – | IC50 | 4.4 µM |
| OC[C@H]1O[C@@H](Oc2cc3c4c(c2)[C@@H]([C@@H]2c5cc(O)cc6c5[C@@H](c5cc(O)cc(O)c5[C@H]2c2ccc(O)cc2)[C@H](c2ccc(O)cc2)O6)[C@H](c2ccc(O)cc2)c2c(O)cc(O)cc2[C@H]4[C@H](c2ccc(O)cc2)O3)[C@H](O)[C@@H](O)[C@@H]1O | Pancreatic alpha-amylase | enzyme activity, inhibitor | – | IC50 | > 100 µM |
| CCN(CC)c1ccc(/C=N/c2ccc(Cl)cc2)c(O)c1 | Pancreatic alpha-amylase | enzyme activity, inhibitor, absorbance | – | IC50 | 63.5 µM |
| Oc1ccc([C@@H]2c3c(O)cc(O)cc3[C@@H]3c4c(cc(O)c5c4[C@@H]2[C@H](c2ccc(O)cc2)[C@H]5c2cc(O)cc4c2[C@@H](c2cc(O)cc(O)c2)[C@H](c2ccc(O)cc2)O4)O[C@H]3c2ccc(O)cc2)cc1 | Pancreatic alpha-amylase | enzyme activity, inhibitor | – | IC50 | 6.1 µM |
| CCc1c(C)nc(-c2ccc(Cl)s2)nc1Nc1ccc(CC(=O)O)cc1 | PDE4C | enzyme activity, inhibitor, FP | – | IC50 | ~63 µM |
| CC(C)(C)[C@@H]1NC(=O)O[C@@H]2CCC[C@H]2OC/C=C/C(F)(F)c2nc3ccccc3nc2O[C@@H]2C[C@@H](C(=O)N[C@]3(C(=O)NS(=O)(=O)C4(C)CC4)C[C@H]3C(F)F)N(C2)C1=O | CYP3A7 | enzyme activity, inhibitor, mass spectrometry | 5 min | IC50 | 12.1 µM |
| CCN(CC)c1ccc(/C=N/c2ccccc2F)c(O)c1 | Pancreatic alpha-amylase | enzyme activity, inhibitor, absorbance | – | IC50 | 255 µM |
| COc1ccc2c(O[C@@H]3C[C@H]4C(=O)N[C@]5(C(=O)NS(=O)(=O)C6CC6)C[C@H]5/C=C\CCCCN(C)C(=O)[C@@H]4C3)cc(-c3nc(C(C)C)cs3)nc2c1C | CYP3A7 | enzyme activity, inhibitor, mass spectrometry | 5 min | IC50 | 16.1 µM |
| N=c1c[n+](N2CCOCC2)[n-]o1 | NAD-dependent protein deacylase sirtuin-5, mitochondrial (SIRT5, Homo sapiens, UniProt Q9NXA8) | enzyme activity, inhibitor, HPLC | – | IC50 | 8 µM |
| C[C@@H](O)[C@H](NC(=O)[C@H](Cc1ccc(O)cc1)NC(=O)[C@H](Cc1ccc(O)cc1)NC(=O)[C@H](CO)NC(=O)[C@H](CCCNC(=N)N)NC(=O)[C@H](Cc1c[nH]cn1)NC(=O)[C@@H](N)Cc1c[nH]c2ccccc12)C(=O)N[C@@H](Cc1c[nH]c2ccccc12)C(=O)N[C@@H](CC(N)=O)C(=O)O | ALB | binding, SPR | – | Kd | 6.12 µM |
| CCN(CC)c1ccc(/C=N/c2ccc(F)c(Cl)c2)c(O)c1 | Pancreatic alpha-amylase | enzyme activity, inhibitor, absorbance | – | IC50 | 190 µM |
| CC(C)(C)OC(=O)N[C@H]1CCCCC/C=C\[C@@H]2C[C@@]2(C(=O)NS(=O)(=O)C2CC2)NC(=O)[C@@H]2C[C@@H](OC(=O)N3Cc4cccc(F)c4C3)CN2C1=O | CYP3A7 | enzyme activity, inhibitor, mass spectrometry | 5 min | IC50 | 21.9 µM |
| O=C1CCc2ccccc2O1 | Carbonic anhydrase 9 (CA9, Homo sapiens, UniProt Q16790) | enzyme activity, inhibitor, stopped-flow | – | Ki | 4.1 µM |
